# Rows were chosen to be rich in hits. Some 2.3% of all compounds tested hit in one or more screens of this group.
# CSN inh: CSN deneddylation inhibition; Q92905; Purified CSN, SCF-Nedd8-OG deneddylation, fluorescence polarization; inhibition, % at 12.5 µM; actives 0.38% (n = 360,000);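 active means pattern-corrected inhibition above about 35%, with an unprinted fluorescence ratio check between 0.5 and 1.5, limit read from the data, passing the limit was not always enough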
# Target sequence (Q92905 whole entry, looked up, one chain of several): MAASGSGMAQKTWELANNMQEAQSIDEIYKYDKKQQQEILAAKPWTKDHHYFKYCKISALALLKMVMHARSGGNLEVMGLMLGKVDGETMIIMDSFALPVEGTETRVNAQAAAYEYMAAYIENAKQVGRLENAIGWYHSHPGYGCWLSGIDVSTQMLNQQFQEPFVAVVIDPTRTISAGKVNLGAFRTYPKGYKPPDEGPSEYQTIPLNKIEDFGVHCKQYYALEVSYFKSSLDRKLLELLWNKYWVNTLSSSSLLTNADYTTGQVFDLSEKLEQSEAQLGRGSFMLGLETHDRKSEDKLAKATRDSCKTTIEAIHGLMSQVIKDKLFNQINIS
#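 Material: purified human Csn5 enzyme expressed in HEK293T cells / Medium: Tris buffer pH 7.5, NaCl, DTT, Tween-20, trehalose, ovalbumin / Compound dosing: 12.5 µM single point / Schedule: 90 min incubation of compound, enzyme and substrate at room temperature / Signal: fluorescence polarization of the substrate / Control set: no-enzyme wells high, enzyme-with-substrate wells low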
# SKN-1 block: C. elegans SKN-1 inhibition; actives 0.49% (n = 360,000); AID 624304; C. elegans VP596 Pgst-4::GFP/RFP ratio, acrylamide-induced, 24 h; inhibition, % at 21.8 µM;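 active means interference check ratio from 0.5 to 1.5 plus GFP to RFP signal ratio inhibition reaching or exceeding a fixed threshold, cut at about 30% in these data, passing the limit was not always enough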
# SUMO1 PPI mod: SUMO1-SIM interaction modulation; inhibition, % at 20 µM; SUMO1 binding to a labelled peptide, TR-FRET, 1 h; actives 0.33% (n = 360,000); in the data active means inhibition above about 37%
# Rpn11 block: inhibitors of human proteasome Rpn11; O00487; human 26S proteasome, Ub4-pepOG fluorescence polarization; 20S core pre-blocked with epoxomicin; inhibition, % at 20 µM; actives 0.59% (n = 360,000); AID 588493;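 active means inhibition at 20 µM, scaled to each plate's controls, above about 33%, limit read from the data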
# Target sequence (O00487 whole entry, looked up): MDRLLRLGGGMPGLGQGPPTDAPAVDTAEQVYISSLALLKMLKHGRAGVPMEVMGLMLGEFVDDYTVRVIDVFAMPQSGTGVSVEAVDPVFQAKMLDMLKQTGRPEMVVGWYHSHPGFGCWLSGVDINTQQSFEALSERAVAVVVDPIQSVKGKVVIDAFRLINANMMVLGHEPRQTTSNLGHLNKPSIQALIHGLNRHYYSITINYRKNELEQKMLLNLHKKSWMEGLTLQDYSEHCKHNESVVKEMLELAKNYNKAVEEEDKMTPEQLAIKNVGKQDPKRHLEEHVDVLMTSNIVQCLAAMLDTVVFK
# MT1-MMP act inh: inhibitors of human MT1-MMP activation. AID 651647. actives 0.061% (n = 360,000). P50281. HT1080 RFP-PRO-GFP cells, GFP/RFP ratio fluorescence, overnight; percent of plate control window, DMSO zero. GFP/RFP ratio change, % at 20 µM;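 active means GFP/RFP ratio change of at least 30% with cell ATP level not reduced by more than half and red fluorescence within 50% of control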
#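 Compound: 20 µM single dose, 1% DMSO / System: HT1080 RFP-PRO-GFP cells / Controls: DMSO and RFP-L50D-GFP cell wells / Read-out basis: GFP/RFP fluorescence ratio / Schedule: overnight compound exposure at 37 °C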
# DNMT1 inh: blocks human DNA methyltransferase DNMT1 | P26358 | DNMT1 molecular beacon, Hinp1I cleavage, fluorescence | inhibition (reported as % activation of signal), % at 10 µM | actives 0.83% (n = 360,000) | AID 588458; in the data active means inhibition above about 50%
# DNMT1 interf DR: shows spectral interference in the DNMT1 beacon assay. shares compounds with DNMT1 inh. molecular beacon fluorescence, spectral interference counter-screen. IC50, µM. 200 tested, under 10 active. AID 602382; call rule not given here
# DNMT1 inh conf: confirmation of human DNMT1 inhibitors; shares compounds with DNMT1 inh; DNMT1 molecular beacon HinP1I cleavage, fluorescence; inhibition, % at 10 µM; actives 8% (n = 2,300);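 active means average inhibition of at least 30% in the single-concentration confirmation test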
# Beacon interf: counter-screen for DNMT1 inhibitors: spectral interference; shares compounds with DNMT1 inh; DNMT1 molecular beacon spectral interference counterscreen, fluorescence 485/520; activation (fluorescence interference), % at 10 µM; actives 1% (n = 2,300);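 active means activation of at least 30% at 10 µM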;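 further: DNMT1 catalytic domain with a HinP1I cleavage step and a FAM/dabcyl DNA beacon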
# Rpn11 confirm: Rpn11 inhibition confirmation, single concentration. shares compounds with Rpn11 block. purified human 26S proteasome, Ub4-pepOG fluorescence polarization; proteasome pretreated with epoxomicin. inhibition, % at 20 µM. actives 29% (n = 1,900)
# MMP-2 counter-1: blocks human MMP-2, flagging nonselective RPN11 hits. shares compounds with Rpn11 block. recombinant MMP-2, FRET peptide cleavage fluorescence. inhibition, % at 20 µM. actives 4% (n = 1,900). AID 602330;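 further: human MMP-2 activated beforehand with APMA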
# Thrombin inh: blocks bovine thrombin, flagging nonselective RPN11 hits | shares compounds with Rpn11 block | bovine thrombin cleavage of Ub4-pepOG, fluorescence polarization | inhibition, % at 20 µM | actives 13% (n = 1,900);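 active means mean inhibition at least 40% at 20 µM, or signal 3 deviations below plate average, so some actives read negative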
# CSN deneddyl val: validation of inhibitors of human CSN-mediated cullin deneddylation; shares compounds with CSN inh; Csn5 deneddylation of SCF-Nedd8OG, fluorescence polarization, 90 min; inhibition, % at 16.6 µM; actives 62% (n = 540); in the data active means inhibition above about 50%
# MMP-2 counter-2: MMP-2 (human) inhibition, counter-screen for CSN hits. recombinant MMP-2, FRET substrate fluorescence, 60 min. shares compounds with CSN inh. inhibition, % at 16.6 µM. actives 33% (n = 540);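 active means corrected plate-normalized z-score of 5 or more, or -5 or less, or inhibition of 15% or more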
# Thrombin counter: blocks bovine thrombin in a CSN deneddylation counter-screen | shares compounds with CSN inh | bovine thrombin cleavage of Ub4-pepOG, fluorescence polarization | inhibition, % at 16.6 µM | actives 49% (n = 540);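 active means inhibition at or above a set limit, with a fluorescence interference ratio between 0.5 and a set maximum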
# A number is an active result; 0 = inactive; - = not tested or not shown. Unless noted, no stated cut-off is given here; in the data, active means inhibition above about 40%; inactive means the rest.
SMILES,CSN inh,SKN-1 block,SUMO1 PPI mod,Rpn11 block,MT1-MMP act inh,DNMT1 inh,DNMT1 inh conf,Beacon interf,others
CC(C)OCCCNC(=O)c1c(N)n(CC2CCCO2)c2nc3ccccc3nc12 (stereo unspecified),35.6,0,40.4,45.1,0,85.2,0,0,Rpn11 confirm=0;MMP-2 counter-1=0;Thrombin inh=0
O=C1NC(=S)N(c2ccccc2)C(=O)/C1=C/c1ccco1,53.3,0,53.9,75.6,0,93.5,82.0,0,DNMT1 interf DR=0;Rpn11 confirm=90.3;MMP-2 counter-1=60.9;Thrombin inh=0;MMP-2 counter-2=45.7;Thrombin counter=0
COCCN1C(=O)NC(=O)/C(=C\c2ccc(F)cc2)C1=O,0,0,0,0,0,0,-,-,
CCN1C(=O)C(=C2C=C(C)N(Cc3ccco3)C(C)=C2)C(=O)N(CC)C1=S,0,0,0,0,0,0,-,-,
CCN1C(=O)C(=C/C=C/c2ccco2)C(=O)N(CC)C1=S,0,0,0,-,0,101.5,0,0,
COc1nc2ccccc2c(=O)n1-c1ccc(C)cc1,0,0,0,0,0,87.8,0,0,
O=C1NCN(c2ccccc2)C12CCN(C(CCc1ccccc1)c1nnnn1C1CCCC1)CC2 (stereo unspecified),0,0,0,0,0,0,-,-,
CN(C)c1ccc(/C=C2/C(=O)NC(=O)N(Cc3ccco3)C2=O)cc1,0,0,0,0,0,93.5,0,0,
C#C[C@]1(O)[C@H](O)CC2C3CC[C@H]4C[C@@H](O)CC[C@]4(C)C3CC[C@@]21C (stereo partly specified),0,0,0,0,0,67.4,0,0,
COc1cccc(N2C(=O)/C(=C/c3ccc(C)o3)C(=O)NC2=S)c1,37.3,0,0,-,0,61.6,0,0,CSN deneddyl val=87.8;MMP-2 counter-2=31.6;Thrombin counter=26.4
CN1CCN(C(=O)COc2ccc(S(=O)(=O)N(C)Cc3ccccc3)cc2)CC1,0,0,0,0,0,54.7,0,0,
O=C1NCN(c2ccccc2)C12CCN(C(CCc1ccccc1)c1nnnn1C1CCCCC1)CC2 (stereo unspecified),0,0,0,0,0,0,-,-,
CCC(c1nnnn1Cc1ccccc1)N1CCC2(CC1)C(=O)NCN2c1ccccc1 (stereo unspecified),0,0,0,0,0,0,-,-,
CCOc1cccc(N2C(=O)/C(=C/c3ccco3)C(=O)NC2=S)c1,39.1,0,56.4,-,0,98.0,79.7,0,DNMT1 interf DR=0;MMP-2 counter-2=34.0;Thrombin counter=0
Clc1cccc(N2Cc3ccccc3-n3nncc3C2)c1,0,0,0,0,0,0,-,-,
COC(=O)[C@@H]1N=C(c2ccc(OC)cc2)O[C@]12C(=O)N(Cc1ccc(OC)cc1)c1ccccc12,0,0,0,-,0,-,-,-,
Cc1cc(/C=C2\C(=O)NC(=O)N(c3cccc(F)c3)C2=O)c(C)n1-c1cc(C(=O)O)cc(C(=O)O)c1,0,0,0,0,0,74.9,0,0,
Cc1cc(/C=C2\C(=O)NC(=O)N(c3ccc(Cl)cc3)C2=O)c(C)n1-c1cccc(C(=O)O)c1,0,0,0,0,0,74.0,0,0,
Cc1cc(/C=C2\C(=O)NC(=O)N(c3ccc(Br)cc3)C2=O)c(C)n1-c1cc(C(=O)O)cc(C(=O)O)c1,0,0,0,0,0,83.4,0,0,
COc1nc2ccccc2c(=O)n1-c1ccc(Cl)cc1,0,0,0,0,0,0,-,-,
O=C(O)C1C2CCC(O2)C1C(=O)Nc1cccc(Br)c1 (stereo unspecified),0,0,0,0,0,78.6,0,0,
Cc1cc(/C=C2\C(=O)NC(=O)N(c3cccc(Br)c3)C2=O)c(C)n1C,0,0,0,0,0,0,-,-,
Cc1cc(/C=C2\C(=O)NC(=O)N(c3ccc(Br)cc3)C2=O)c(C)n1C,0,0,0,0,0,0,-,-,
O=C1NC(=O)N(CCc2ccc(F)cc2)C(=O)/C1=C/c1ccco1,43.2,0,80.4,71.0,0,98.4,0,0,Rpn11 confirm=0;MMP-2 counter-1=0;Thrombin inh=0
Cc1ccc(/C=C2/C(=O)NC(=O)N(CCc3ccc(F)cc3)C2=O)o1,0,0,0,0,0,0,-,-,
SMILES,CSN inh,SKN-1 block,SUMO1 PPI mod,Rpn11 block,MT1-MMP act inh,DNMT1 inh,DNMT1 inh conf,Beacon interf,others
O=C1NC(=O)N(c2ccc3c(c2)OCO3)C(=O)/C1=C\c1ccc(-c2ccccc2C(=O)O)o1,0,0,0,0,0,89.8,0,0,
Cc1ccc(N2C(=O)NC(=O)/C(=C\c3cc(C)n(-c4sc5c(c4C#N)CCCC5)c3C)C2=O)cc1,0,0,51.2,0,0,70.1,0,0,DNMT1 interf DR=0
C/C(=C/CCC(C)[C@H]1CC[C@@]2(C)C3=C(CC[C@]12C)[C@@]1(C)CCC(=O)C(C)(C)[C@@H]1CC3)C(=O)O (stereo partly specified),0,0,41.4,0,0,59.8,0,0,DNMT1 interf DR=0
C[C@@H]1COc2cccc(N3CCN(C)CC3)c2S(=O)(=O)N1,0,0,0,-,0,-,-,-,
CC(C)C1(C)N=C(c2ncccc2C(=O)O)NC1=O (stereo unspecified),0,0,0,0,0,93.7,0,0,
O=C1C2CC(CN3CCCCC23)C2CCCCN12 (stereo unspecified),0,0,0,0,0,0,-,-,

# Source: PubChem
